Measurements published in ChEMBL document CHEMBL3596154, “Discovery of biaryl carboxylamides as potent RORγ inverse agonists” (Bioorg Med Chem Lett, 2015).
pEC50, pIC50: −log10 of the molar value.

Columns and labels:
[1] = target: T1, Nuclear receptor ROR-gamma (Homo sapiens, UniProt P51449); experiment: Inverse agonist activity at human recombinant GST-tagged RORgammat ligand binding domain assessed as effect on receptor-biotin tagged TRAP220 co-activator peptide interaction using 10 nM GST-RORgamma LBD by FRET-based assay
T1 sequence (P51449 whole entry): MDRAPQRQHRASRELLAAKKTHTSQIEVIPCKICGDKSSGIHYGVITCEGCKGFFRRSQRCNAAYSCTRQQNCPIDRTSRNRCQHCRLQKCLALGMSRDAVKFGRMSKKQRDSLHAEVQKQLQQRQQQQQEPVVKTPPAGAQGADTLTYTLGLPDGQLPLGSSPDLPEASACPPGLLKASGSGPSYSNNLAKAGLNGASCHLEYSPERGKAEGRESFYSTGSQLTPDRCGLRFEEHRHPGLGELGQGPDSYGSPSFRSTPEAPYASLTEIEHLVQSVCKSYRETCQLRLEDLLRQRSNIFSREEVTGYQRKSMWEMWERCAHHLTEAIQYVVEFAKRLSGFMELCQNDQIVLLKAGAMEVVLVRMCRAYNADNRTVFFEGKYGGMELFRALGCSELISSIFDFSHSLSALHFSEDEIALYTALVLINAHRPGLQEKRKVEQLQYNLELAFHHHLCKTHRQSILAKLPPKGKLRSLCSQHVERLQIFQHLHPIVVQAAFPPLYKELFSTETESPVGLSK
How it was run: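 Recombinant human GST-RORγ LBD (10 nM) with 40 nM biotin-TRAP220 co-activator peptide, 50 nM SAAPC, 1.5 nM Eu-anti-GST IgG. Buffer: 20 mM Tris-HCl pH 7.0, 60 mM NaCl, 5 mM MgCl2, 1 mM DTT, 0.1% BSA, 1.0% DMSO. FRET read on plate reader. IC50 is the mean of at least two runs.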

[2] = target: T1, Nuclear receptor ROR-gamma; experiment: Inverse agonist activity at Gal4 DNA binding domain-tagged human RORgammat expressed in HEK293T cells assessed as effect on receptor-mediated transcriptional activity by luciferase reporter gene assay; assay type: functional, cell-based, HEK-293T
How it was run: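 293T cells transfected with a Gal4:RORγ luciferase reporter. Cells seeded day 1 and transfected day 2; compound added in assay medium after transfection. Day 3: cells lysed and luminescence read by dual-flash. Dose-response EC50 is the mean of at least two runs.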

[3] = Clearance in human hepatocytes relative to hepatic blood flow; assay type: ADME, cell-based, Liver, Hepatocyte; details: read-out: CLH
[4] = Clearance in rat hepatocytes relative to hepatic blood flow; assay type: ADME, cell-based, Liver, Hepatocyte; details: read-out: CLH
[5] = Clearance in mouse hepatocytes relative to hepatic blood flow; assay type: ADME, cell-based, Liver, Hepatocyte; details: read-out: CLH
[6] = target: T1, Nuclear receptor ROR-gamma; experiment: Inverse agonist activity at human recombinant GST-tagged RORgammat ligand binding domain assessed as effect on receptor-biotin tagged TRAP220 co-activator peptide interaction using 10 nM GST-RORgamma LBD by FRET-based assay
[7] = Apparent permeability from apical to basolateral side in human Caco2 cells; assay type: ADME, cell-based; details: Caco-2
[8] = Apparent permeability from basolateral to apical side in human Caco2 cells; assay type: ADME, cell-based; details: Caco-2
[9] = Inhibition of CYP450 (unknown origin); assay type: ADME; details: human
[10] = Half life in rat at 2 mg/kg, iv; assay type: ADME, organism-based; details: in vivo
How it was run: (§1)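 Rats dosed at 2.0 mg/kg intravenously in SPEW vehicle. Plasma exposure profiled for T1/2 and Cmax.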

[11] = AUC (infinity) in rat at 2 mg/kg, iv; assay type: ADME, organism-based; design: dose 2 mg/kg, time infinity, route intravenous; details: in vivo
How it was run: (§2)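 Rat PK; iv dosing at 2.0 mg/Kg in SPEW vehicle, oral dosing at 10 mg/Kg in 0.1% CMC-0.2%Tween; AUCinf reported in ng*hr/mL.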

[12] = AUC (infinity) in rat at 10 mg/kg, po; assay type: ADME, organism-based; design: dose 10 mg/kg, route oral, time infinity; details: in vivo; how it was run: as §2
[13] = Cmax in rat at 2 mg/kg, iv; assay type: ADME, organism-based; design: dose 2 mg/kg, route intravenous; details: in vivo; how it was run: as §1
[14] = Cmax in rat at 10 mg/kg, po; assay type: ADME, organism-based; design: dose 10 mg/kg, route oral; details: in vivo
Rattus norvegicus = experiment: Clearance in rat at 2 mg/kg, iv relative to hepatic blood flow; assay type: ADME, organism-based, Liver; details: in vivo
How it was run: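 Rats given 2.0 mg/kg iv in SPEW vehicle. Clearance is expressed as % of hepatic blood flow (%Qh).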

[15] = Oral bioavailability in rat at 10 mg/kg; assay type: ADME, organism-based; details: in vivo

Row | Structure (SMILES) | pIC50 [1] | pEC50 [2] | other results
1 | NC(=O)c1cccc(-c2ccc3c(c2)CCCN3C(=O)c2c(F)cccc2Cl)c1 | 5.21 |  | 
2 | NC(=O)c1cc(F)cc(-c2ccc3c(c2)CCCN3C(=O)c2c(F)cccc2Cl)c1 | 4.89 |  | 
3 | NC(=O)c1cc(-c2ccc3c(c2)CCCN3C(=O)c2c(F)cccc2Cl)ccc1F | 5.03 |  | 
4 | NC(=O)c1cc(-c2ccc3c(c2)CCCN3C(=O)c2c(F)cccc2Cl)c(F)cc1F | 5.15 |  | 
5 | NC(=O)c1cc(-c2ccc3c(c2)CCCN3C(=O)c2c(F)cccc2Cl)c(Cl)cc1F | 6.26 | 6.85 | 
6 | O=C(NC1CCCC1)c1ccc(Cl)c(-c2ccc3c(c2)CCCN3C(=O)c2c(F)cccc2Cl)c1 | 6.43 | 6.48 | 
7 | O=C(NCC(O)CO)c1ccc(Cl)c(-c2ccc3c(c2)CCCN3C(=O)c2c(F)cccc2Cl)c1 (configuration not stated) | 6.12 |  | 
8 | O=C(NCCN1CCOCC1)c1ccc(Cl)c(-c2ccc3c(c2)CCCN3C(=O)c2c(F)cccc2Cl)c1 | 5.67 |  | 
9 | CN(C(=O)c1c(F)cccc1Cl)c1ccc(-c2cc(C(N)=O)ccc2Cl)cc1 |  |  | pIC50 [6]: 5.06
10 | CCN(C(=O)c1c(F)cccc1Cl)c1ccc(-c2cc(C(N)=O)ccc2Cl)cc1 |  |  | pIC50 [6]: 5.89
11 | CN(C(=O)c1c(F)cccc1Cl)c1ccc(-c2cc(C(N)=O)ccc2Cl)cc1F |  |  | pIC50 [6]: 5.71
12 | CN(C(=O)c1c(F)cccc1Cl)c1ccc(-c2cc(C(N)=O)ccc2Cl)cc1Cl |  |  | pIC50 [6]: 5.68
13 | Cc1cc(-c2cc(C(N)=O)ccc2Cl)ccc1N(C)C(=O)c1c(F)cccc1Cl |  |  | pIC50 [6]: 5.37
14 | CN(C(=O)c1c(F)cccc1Cl)c1ccc(-c2cc(C(N)=O)ccc2Cl)cc1C(F)(F)F |  | 6.32 | pIC50 [6]: 6.64
15 | CCN(C(=O)c1c(F)cccc1Cl)c1ccc(-c2cc(C(N)=O)ccc2Cl)cc1OC |  |  | pIC50 [6]: 5.82
16 | CCN(C(=O)c1c(F)cccc1Cl)c1ccc(-c2cc(C(N)=O)ccc2Cl)cc1C(F)(F)F | 5.80 |  | 
17 | CCOc1cc(-c2cc(C(N)=O)ccc2Cl)ccc1N(C)C(=O)c1c(F)cccc1Cl | 7.30 | 6.74 | 
18 | CC(C)Oc1cc(-c2cc(C(N)=O)ccc2Cl)ccc1N(C)C(=O)c1c(F)cccc1Cl | 7.27 | 6.74 | 
19 | CCCOc1cc(-c2cc(C(N)=O)ccc2Cl)ccc1N(C)C(=O)c1c(F)cccc1Cl | 7.96 | 7.24 | 
20 | CCCCOc1cc(-c2cc(C(N)=O)ccc2Cl)ccc1N(C)C(=O)c1c(F)cccc1Cl | 7.66 | 7.00 | 
21 | CN(C(=O)c1c(F)cccc1Cl)c1ccc(-c2cc(C(N)=O)ccc2Cl)cc1OCC(F)(F)F | 7.96 | 7.03 | hepatic extraction ratio [3]: 0.88; hepatic extraction ratio [4]: 0.83; Papp A→B [7]: 32.2 ×10⁻⁶ cm/s; Papp B→A [8]: 35.3 ×10⁻⁶ cm/s; inhibition (INH) [9]: Not Active; half-life [10]: 1.3 h; AUC(0-inf) [11]: 1130 ng·h/mL; AUC(0-inf) [12]: 1550 ng·h/mL; Cmax [13]: 2350 ng/mL; Cmax [14]: 1010 ng/mL; CLH (Rattus norvegicus): 54%; bioavailability [15]: 28%
22 | CN(C(=O)c1c(F)cccc1Cl)c1ncc(-c2cc(C(N)=O)ccc2Cl)cc1OCC(F)(F)F | 7.70 | 6.61 | Papp A→B [7]: 35.9 ×10⁻⁶ cm/s; Papp B→A [8]: 54.5 ×10⁻⁶ cm/s; inhibition (INH) [9]: Not Active
23 | [2H]C([2H])([2H])N(C(=O)c1c(F)cccc1Cl)c1ncc(-c2cc(C(N)=O)ccc2Cl)cc1OCC(F)(F)F | 7.05 | 6.61 | 
24 | CN(C(=O)c1c(F)cccc1Cl)c1ncc(-c2cc(C(N)=O)ccc2Cl)cc1OCC1CCC1 | 8.00 | 7.24 | 
25 | [2H]C([2H])([2H])N(C(=O)c1c(F)cccc1Cl)c1ncc(-c2cc(C(N)=O)ccc2Cl)cc1OCC1CCC1 | 8.00 | 7.22 | 
26 | CCNc1cc(-c2cc(C(N)=O)ccc2Cl)ccc1N(C)C(=O)c1c(F)cccc1Cl | 6.30 | 6.14 | 
27 | CCN(CC)c1cc(-c2cc(C(N)=O)ccc2Cl)ccc1N(C)C(=O)c1c(F)cccc1Cl | 8.52 | 7.92 | 
28 | Cn1ccc2c(S(=O)(=O)N(CC(F)(F)F)c3ccc(-c4cc(C(N)=O)ccc4Cl)cc3)cccc21 | 6.15 |  | 

Second part, led by results:

Row | pIC50 [1] | pEC50 [2] | Structure (SMILES) | other results
29 | 6.66 | 6.70 | NC(=O)c1ccc(Cl)c(-c2ccc3c(c2)CCCN3C(=O)c2c(F)cccc2Cl)c1 | 
30 | 6.52 | 6.35 | Cc1ccc(C(N)=O)cc1-c1ccc2c(c1)CCCN2C(=O)c1c(F)cccc1Cl | 
31 | 6.00 |  | COc1ccc(C(N)=O)cc1-c1ccc2c(c1)CCCN2C(=O)c1c(F)cccc1Cl | 
32 | 4.96 |  | NC(=O)c1ccc(F)c(-c2ccc3c(c2)CCCN3C(=O)c2c(F)cccc2Cl)c1 | 
33 | 7.00 | 6.70 | CNC(=O)c1ccc(Cl)c(-c2ccc3c(c2)CCCN3C(=O)c2c(F)cccc2Cl)c1 | 
34 | 5.68 |  | CN(C)C(=O)c1ccc(Cl)c(-c2ccc3c(c2)CCCN3C(=O)c2c(F)cccc2Cl)c1 | 
35 | 6.48 | 6.80 | CCNC(=O)c1ccc(Cl)c(-c2ccc3c(c2)CCCN3C(=O)c2c(F)cccc2Cl)c1 | 
36 | 6.72 | 6.68 | O=C(NCCO)c1ccc(Cl)c(-c2ccc3c(c2)CCCN3C(=O)c2c(F)cccc2Cl)c1 | 
37 | 5.87 |  | COCCNC(=O)c1ccc(Cl)c(-c2ccc3c(c2)CCCN3C(=O)c2c(F)cccc2Cl)c1 | 
38 | 5.32 |  | NC(=O)c1ccc(Cl)c(-c2ccc3c(c2)CCN3C(=O)c2c(F)cccc2Cl)c1 | 
39 | 6.44 | 6.28 | NC(=O)c1ccc(Cl)c(-c2ccc3c(c2)CCCCN3C(=O)c2c(F)cccc2Cl)c1 | 
40 | 5.00 |  | CC1CCc2cc(-c3cc(C(N)=O)ccc3Cl)ccc2N1C(=O)c1c(F)cccc1Cl (configuration not stated) | 
41 | 6.19 | 6.35 | CC1(C)Cc2cc(-c3cc(C(N)=O)ccc3Cl)ccc2N(C(=O)c2c(F)cccc2Cl)C1 | 
42 | 6.70 | 6.52 | CC1(C)CCN(C(=O)c2c(F)cccc2Cl)c2ccc(-c3cc(C(N)=O)ccc3Cl)cc21 | 
43 | 5.44 |  | NC(=O)c1ccc(Cl)c(-c2ccc3c(c2)C(F)(F)CCN3C(=O)c2c(F)cccc2Cl)c1 | hepatic extraction ratio [3]: 0.74; hepatic extraction ratio [4]: 0.86; hepatic extraction ratio [5]: 0.83
44 | 5.72 |  | NC(=O)c1ccc(Cl)c(-c2ccc3c(c2)OCCN3C(=O)c2c(F)cccc2Cl)c1 | hepatic extraction ratio [3]: 0.76; hepatic extraction ratio [4]: 0.85; hepatic extraction ratio [5]: 0.82
45 | 6.60 | 6.68 | CN1CCN(C(=O)c2c(F)cccc2Cl)c2ccc(-c3cc(C(N)=O)ccc3Cl)cc21 | 
46 |  | 6.11 | CN(C(=O)c1c(F)cccc1Cl)c1ccc(-c2cc(C(N)=O)ccc2Cl)cc1Br | pIC50 [6]: 6.09
47 |  | 6.46 | CCc1cc(-c2cc(C(N)=O)ccc2Cl)ccc1N(C)C(=O)c1c(F)cccc1Cl | pIC50 [6]: 6.14
48 |  | 6.01 | COc1cc(-c2cc(C(N)=O)ccc2Cl)ccc1N(C)C(=O)c1c(F)cccc1Cl | pIC50 [6]: 6.43
49 | 8.52 | 8.10 | CN(C(=O)c1c(F)cccc1Cl)c1ccc(-c2cc(C(N)=O)ccc2Cl)cc1N1CCCCC1 | 
